A selection: hits, their analogues and other compounds. The true share with any hit is near 1.8%.
ARNT TACC3 PPI: disrupts binding between human ARNT and TACC3; inhibition, % at 9.99 µM; AlphaScreen His-ARNT PAS-B/GST-TACC3 binding, luminescence; TACC3 fragment carries E629A point mutation; actives 0.66% (n = 390,000);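 active means mean inhibition of replicates at least 50% and at least half of replicates each reaching 50%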;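 further: 0% = complete ARNT plus TACC3 wells and 100% = ARNT alone without TACC3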
ABHD4 inh: inhibits mouse alpha/beta hydrolase domain 4. Q8VD66. purified mABHD4, FP-Rh probe fluorescence polarization. inhibition, % at 8.92 µM. actives 0.54% (n = 370,000);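 active means inhibition exceeding the mean over every tested compound plus 3 SD, cut at about 30% in these data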;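 further: 0% = plate median of compound wells and 100% = S159A mutant with DMSO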
Target sequence (Q8VD66 whole entry, looked up, the tested form may be a part): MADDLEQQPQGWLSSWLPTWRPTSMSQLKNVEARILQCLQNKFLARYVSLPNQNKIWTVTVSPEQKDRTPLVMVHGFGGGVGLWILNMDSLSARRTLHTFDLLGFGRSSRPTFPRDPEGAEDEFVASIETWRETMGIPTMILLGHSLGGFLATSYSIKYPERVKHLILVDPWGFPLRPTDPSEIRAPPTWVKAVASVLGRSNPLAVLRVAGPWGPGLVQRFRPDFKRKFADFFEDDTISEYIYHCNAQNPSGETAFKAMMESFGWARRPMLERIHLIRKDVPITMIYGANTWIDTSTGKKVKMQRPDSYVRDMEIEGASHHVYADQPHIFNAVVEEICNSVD
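System: mouse ABHD4 enzyme, wild type / Medium: HEPES pH 7.0, NaCl, Pluronic buffer / Reagent: FP-Rh activity-based fluorescent probe / Control set: S159A mutant high control, sample median low control / Detection: fluorescence polarization with parallel and perpendicular emission, 525/598 nm / Schedule: 45 min + 60 min at 25 °C / Compound dosing: 8.92 µM, single dose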
TCR CD3 inh: human TCR-CD3 binding inhibition; TAMRA-labeled TCR probe fluorescence, biochemical; inhibition, % at 9.4 µM; actives 0.37% (n = 360,000); AID 651800; in the data active means inhibition above about 19%;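 further: recombinant mutant TCR 2C K166C tagged with TAMRA read by polarization; 0% = receptor in buffer alone and 100% = receptor with positive control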
HTRA1 inhibitor: HTRA1 (human) protease inhibition | recombinant HTRA1, FP-rhodamine activity-based probe, fluorescence polarization | actives 0.5% (n = 340,000) | inhibition, % at 5.96 µM; in the data active means inhibition above about 36%;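 further: 0% = enzyme with DMSO and 100% = wells lacking enzyme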
SIAE inh: blocks human sialic acid acetylesterase; SIAE FP-Rh probe binding, fluorescence polarization; inhibition, % at 9.66 µM; actives 0.69% (n = 370,000);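 active means inhibition above a cutoff: mean of compounds within the control limits plus 3 SD of those, cut at about 17% in these data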;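 further: 0% = plate median of compound wells and 100% = probe without SIAE protein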
SIAE confirm: confirmation of human SIAE inhibitors; shares compounds with SIAE inh; inhibition, % at 9.66 µM; actives 13% (n = 2,300); SIAE FP-Rh activity-based probe, fluorescence polarization;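 active means mean inhibition of the replicates above the hit cutoff set in the primary screen, cut at about 17% in these data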;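 further: 0% = SIAE with DMSO and probe and 100% = probe without SIAE; inhibitors lower polarization as more probe stays unbound to SIAE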
Active calls of the source: *.

What do the screens show for `COc1c(CC=C(C)C)cc(C2CC(=O)c3c(O)cc(O)cc3O2)cc1CC=C(C)C` (configuration not stated)?
ARNT TACC3 PPI: -7; ABHD4 inh: -29; TCR CD3 inh: 7; HTRA1 inhibitor: -15; SIAE inh: -22

What do the screens show for `COc1ccc(CNC(=O)COC(=O)C2CC2C)cc1OC` (configuration not stated)?
ARNT TACC3 PPI: -5; ABHD4 inh: 5; TCR CD3 inh: -2; HTRA1 inhibitor: 15; SIAE inh: 24*; SIAE confirm: -2

Results for COc1ccc(S(=O)(=O)N[C@@H]2CC[C@H](CCn3cc(-c4ccccc4F)nn3)O[C@H]2CO)cc1 ?
ARNT TACC3 PPI: 5

Results for Cc1ccccc1C(=O)Nc1ccc(S(=O)(=O)N2CCN(C)CC2)cc1 ?
ARNT TACC3 PPI: -3; ABHD4 inh: -4; TCR CD3 inh: -6; HTRA1 inhibitor: 2; SIAE inh: 19*; SIAE confirm: -5

What do the screens show for `O=C(NCc1ccc(F)cc1)C1CCCN1C(=O)Nc1ccc(Cl)cc1` (configuration not stated)?
ARNT TACC3 PPI: -10; ABHD4 inh: -4; TCR CD3 inh: 4; HTRA1 inhibitor: 4; SIAE inh: 17*; SIAE confirm: 0

What do the screens show for `O=C1C(Cl)=C(N2CCCCCC2)C(=O)N1c1ccccc1`?
ARNT TACC3 PPI: 3; ABHD4 inh: -2; TCR CD3 inh: -1; HTRA1 inhibitor: -11; SIAE inh: 3

What do the screens show for `Cc1ccc(S(=O)(=O)N2CCC(C(=O)N3CCCCCCC3)CC2)cc1C`?
ABHD4 inh: -2; TCR CD3 inh: -7; HTRA1 inhibitor: -3; SIAE inh: 0

What do the screens show for `C[C@H](CO)N1C[C@H](C)[C@@H](CN(C)CC2CCCCC2)Oc2ccc(NC(=O)Nc3ccc(C(F)(F)F)cc3)cc2C1=O`?
ARNT TACC3 PPI: -5

How did Cc1cccc2c(N=O)c(O)[nH]c12 do in these assays?
ARNT TACC3 PPI: 4; ABHD4 inh: 5; TCR CD3 inh: 6; HTRA1 inhibitor: 35; SIAE inh: 46*; SIAE confirm: 42*

What do the screens show for `CC(C)(C)CCN1CCC(CN2CCNC2=S)CC1`?
ABHD4 inh: 6; TCR CD3 inh: -7; HTRA1 inhibitor: 4; SIAE inh: 18*; SIAE confirm: 5

Results for C/C(=N\NC(=O)Cc1csc(N2CCOCC2)n1)c1ccccc1 ?
ARNT TACC3 PPI: -3; ABHD4 inh: 2; TCR CD3 inh: -12; HTRA1 inhibitor: -2; SIAE inh: 21*; SIAE confirm: -1

What do the screens show for `CCN1CCN(c2ccc(S(=O)(=O)N3CCCCC3)cc2NC(=O)c2cccc(OC(F)F)c2)CC1`?
ARNT TACC3 PPI: 6; ABHD4 inh: 5; TCR CD3 inh: -4; HTRA1 inhibitor: -17; SIAE inh: 20*; SIAE confirm: 7

Results for Cc1ccc(/C=N\NC(=O)/C(=C\Nc2nccc(C)n2)NC(=O)c2ccccc2)cc1 ?
ARNT TACC3 PPI: 8; ABHD4 inh: 10; TCR CD3 inh: 3; HTRA1 inhibitor: -7; SIAE inh: 18*; SIAE confirm: 7

Results for Cc1cccc(S(=O)(=O)Nc2ccc(C)c3c2OC(C)(C)C3)c1 ?
ARNT TACC3 PPI: -2; ABHD4 inh: -10; TCR CD3 inh: -3; HTRA1 inhibitor: -8; SIAE inh: 24*; SIAE confirm: -7

What do the screens show for `CC(=O)NC12CC3CC(C1)CC(C(=O)N1CCN(S(=O)(=O)c4ccccc4C#N)CC1)(C3)C2`?
ARNT TACC3 PPI: -1; ABHD4 inh: 5; TCR CD3 inh: -2; HTRA1 inhibitor: 4; SIAE inh: 28*; SIAE confirm: -2

Results for CCOc1ccc2c(c1)C(=O)c1cc(OCC(=O)O)ccc1-2 ?
ARNT TACC3 PPI: 10; ABHD4 inh: 2; TCR CD3 inh: 2; HTRA1 inhibitor: 1; SIAE inh: -9

What do the screens show for `CCOc1ccc(NC(=O)c2cc3ccccc3cc2O)cc1`?
ARNT TACC3 PPI: -5; ABHD4 inh: 16; TCR CD3 inh: -5; HTRA1 inhibitor: 4; SIAE inh: 18*; SIAE confirm: -1

How did CC1=CC(C)(C)Nc2ccc(OC(=O)CN3C(=O)c4cccc5cccc(c45)C3=O)cc21 do in these assays?
ABHD4 inh: 13; TCR CD3 inh: 2; HTRA1 inhibitor: 24; SIAE inh: 19*; SIAE confirm: 1

How did CCN(CC)S(=O)(=O)c1cccc(C(=O)OC2CC(C)OC2=O)c1 (configuration not stated) do in these assays?
ARNT TACC3 PPI: -8; ABHD4 inh: -3; TCR CD3 inh: 3; HTRA1 inhibitor: 1; SIAE inh: 17*; SIAE confirm: -2

Results for COC(=O)C[C@H]1CC[C@@H]2[C@H](COc3ccc(NC(=O)Nc4ccc(C)cc4)cc3C(=O)N2C)O1 ?
ARNT TACC3 PPI: -2

How did COc1ccc2nc(SCC(=O)N(C)CC(=O)Nc3ccc(F)cc3)[nH]c2c1 do in these assays?
ARNT TACC3 PPI: 0; ABHD4 inh: 7; TCR CD3 inh: 2; HTRA1 inhibitor: -4; SIAE inh: 18*; SIAE confirm: -3

How did COC(=O)CSc1nc2ccc(N)cc2s1 do in these assays?
ARNT TACC3 PPI: -4; ABHD4 inh: 8; TCR CD3 inh: -4; HTRA1 inhibitor: 6; SIAE inh: 18*; SIAE confirm: 6

What do the screens show for `CCC(=O)N1[C@@H]2c3cccc(=O)n3C[C@@H]2[C@@H](CO)[C@@H]1C(=O)NCC1CC1`?
ARNT TACC3 PPI: 4

What do the screens show for `CCOC(=O)C1Nc2ccc(C(F)(F)F)cc2C2c3ccccc3CC12` (configuration not stated)?
ARNT TACC3 PPI: 13; ABHD4 inh: 4; TCR CD3 inh: -4; HTRA1 inhibitor: -1; SIAE inh: 8

What do the screens show for `C[C@@H]1CN([C@@H](C)CO)C(=O)c2cc(NC(=O)CCC(F)(F)F)ccc2O[C@@H](C)CCCCO[C@@H]1CN(C)Cc1ccc(C(F)(F)F)cc1`?
ARNT TACC3 PPI: 13

What do the screens show for `O=C(NCCCN1CCOCC1)c1cc(-c2cccs2)on1`?
ARNT TACC3 PPI: 1; ABHD4 inh: -1; TCR CD3 inh: 2; HTRA1 inhibitor: 1; SIAE inh: 21*; SIAE confirm: 6

How did COc1cc(-c2nc3ccccn3c2/N=C/c2cc(OC)c(OC)c(OC)c2)ccc1O do in these assays?
ARNT TACC3 PPI: 9; ABHD4 inh: 6; TCR CD3 inh: 1; HTRA1 inhibitor: -4; SIAE inh: 28*; SIAE confirm: 16

Results for COc1cc(OC)c(C2SCCCS2)cc1OC ?
ARNT TACC3 PPI: -3; ABHD4 inh: -3; TCR CD3 inh: -7; HTRA1 inhibitor: -1; SIAE inh: 18*; SIAE confirm: 1
